Activity calls are given as the source filed them. The calls are words filed in the database; no cut-off is given here.
Assays:
[1] = tested on: Epidermal growth factor receptor (Homo sapiens), P00533 [C797S]; test: Inhibition of TEL-fused EGFR C797S mutant (unknown origin) expressed in mouse BAF3 cells assessed as decrease in cell proliferation after 72 hrs by CellTiter-Glo assay; type: cell-based
[2] = tested on: NCI-H1975; test: Cell cycle arrest in human NCI-H1975 cells assessed as accumulation at G0/G1 phase at 0.03 to 1 uM after 24 hrs by propidium iodide/RNase staining-based flow cytometry; type: functional
[3] = tested on: PC-9; test: Antiproliferative activity against human PC9 cells harboring EGFR del19 mutant after 72 hrs by CellTiter-Glo assay; type: functional; conditions: PC-9, 72 h
[4] = tested on: NCI-H2122; test: Antiproliferative activity against human NCI-H2122 cells harboring wild-type EGFR after 72 hrs by CellTiter-Glo assay; type: functional; conditions: NCI-H2122, 72 h
[5] = tested on: NCI-H1355; test: Antiproliferative activity against human NCI-H1355 cells harboring wild-type EGFR after 72 hrs by CellTiter-Glo assay; type: functional; conditions: NCI-H1355, 72 h
[6] = AUC (0 to t) in Sprague-Dawley rat at 1 mg/kg, iv; type: ADME, organism-based; conditions: in vivo
Outline: (§1)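 Rats dosed once intravenously at 1 mg/kg or orally at 10 mg/kg. Plasma exposure parameters derived: AUC0-t, AUC0-∞, MRT(0-t), Cmax, Tmax, T1/2 and oral bioavailability (F%). Values reported as mean ± spread.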

[7] = Cmax in Sprague-Dawley rat at 1 mg/kg, iv; type: ADME, organism-based; parameters: dose 1 mg/kg, route intravenous; conditions: in vivo; outline: as §1
[8] = Oral bioavailability in Sprague-Dawley rat at 10 mg/kg; type: ADME, organism-based; conditions: in vivo
Outline: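 Pharmacokinetics in rats given a single dose either intravenously at 1 mg/kg or orally at 10 mg/kg. Plasma parameters derived include AUC0-t, AUC0-∞, MRT(0-t), Cmax, Tmax, T1/2 and oral F (%).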

[9] = Half life in Sprague-Dawley rat at 10 mg/kg, po; type: ADME, organism-based; conditions: in vivo; outline: as §1
[10] = molecular target: T1, Epidermal growth factor receptor (Homo sapiens, UniProt P00533); test: Inhibition of EGFR phosphorylation at Y1068 in human NCI-H1975 cells at 30 nM after 4 hrs by immunoblotting method; type: cell-based
[11] = molecular target: T1, Epidermal growth factor receptor; test: Inhibition of EGFR in human A549 cells assessed as reduction in EGF-induced STAT3 phosphorylation at Tyr705 residue up to 3 uM after 4 hrs by immunoblotting method; type: cell-based
[12] = molecular target: T1, Epidermal growth factor receptor; test: Inhibition of EGFR in human A549 cells assessed as reduction in EGF-induced P70S6K phosphorylation at Thr389 residue up to 3 uM after 4 hrs by immunoblotting method; type: cell-based
[13] = molecular target: T1, Epidermal growth factor receptor; test: Inhibition of EGFR in human A549 cells assessed as reduction in EGF-induced ERK phosphorylation at Thr202/Tyr204 residues up to 3 uM after 4 hrs by immunoblotting method; type: cell-based
[14] = molecular target: T2, ALK tyrosine kinase receptor (Homo sapiens, UniProt Q9UM73); test: Inhibition of ALK phosphorylation at Tyr1604 residue in human NCI-H3122 cells harboring EML4-fused ALK at 100 nM after 2 hrs by immunoblot method; type: cell-based
[15] = molecular target: T2, ALK tyrosine kinase receptor; test: Inhibition of ALK in human NCI-H3122 cells harboring EML4-fused ALK assessed as reduction in ALK-induced AKT phosphorylation at Ser473 residue up to 3 uM after 2 hrs by immunoblot method; type: cell-based
[16] = molecular target: T2, ALK tyrosine kinase receptor; test: Inhibition of ALK in human NCI-H3122 cells harboring EML4-fused ALK assessed as reduction in ALK-induced ERK phosphorylation at Thr202/Tyr204 residues up to 3 uM after 2 hrs by immunoblot method; type: cell-based
[17] = tested on: NCI-H3122; test: Induction of apoptosis in human NCI-H3122 cells assessed as increase in cleaved PARP expression level at 300 nM after 24 hrs by Western blot method; type: functional, cell-based
[18] = tested on: NCI-H3122; test: Induction of apoptosis in human NCI-H3122 cells assessed as increase in cleaved caspase-3 expression level at 300 nM after 24 hrs by Western blot method; type: functional, cell-based
[19] = tested on: Mus musculus; test: Toxicity in nu/nu mouse xenografted with human NCI-H3122 cells assessed as change in body weight at 10 to 40 mg/kg, po qd administered for 28 days; type: organism-based; conditions: in vivo, 672 h
[20] = tested on: NCI-H3122; test: Antitumor activity against human NCI-H3122 cells xenografted in nu/nu mouse assessed as tumor growth inhibition at 10 mg/kg, po qd administered for 28 days; type: functional; conditions: 672 h, read-out: TGI
[21] = tested on: NCI-H3122; test: Antitumor activity against human NCI-H3122 cells xenografted in po dosed nu/nu mouse assessed as tumor growth inhibition administered for 28 days; type: functional, organism-based
[22] = organism: Homo sapiens; test: Selectivity index, ratio of IC50 for recombinant human GST-tagged EGFR L858R mutant to IC50 for recombinant human GST-tagged EGFR L858R/T790M mutant
[23] = organism: Homo sapiens; test: Selectivity index, ratio of IC50 for recombinant human wild-type His-tagged EGFR to IC50 for recombinant human GST-tagged EGFR L858R/T790M mutant
[24] = organism: Homo sapiens; test: Selectivity ratio of GI50 for inhibition of TEL-fused EGFR C797S mutant (unknown origin) expressed in mouse BAF3 cells assessed as decrease in cell proliferation to GI50 for TEL-fused EGFR (unknown origin) expressed in mouse BAF3 cells assessed as decrease in cell proliferation; type: cell-based
[25] = molecular target: T2, ALK tyrosine kinase receptor; test: Reversible inhibition of ALK phosphorylation at Tyr1604 residue in human NCI-H3122 cells at 30 to 300 nM measured 1 to 24 hrs post compound wash out by immunoblotting method; type: cell-based
[26] = molecular target: T2, ALK tyrosine kinase receptor
[27] = tested on: ALK tyrosine kinase receptor (Homo sapiens), Q9UM73 [F1174L]
[28] = tested on: ALK tyrosine kinase receptor (Homo sapiens), Q9UM73 [G1202R]
[29] = tested on: Mus musculus; test: Toxicity in nu/nu mouse xenografted with human NCI-H1975 cells assessed as change in body weight at 10 to 40 mg/kg, po qd administered for 21 days; conditions: in vivo, 504 h
[30] = tested on: NCI-H1975; test: Antitumor activity against human NCI-H1975 cells xenografted in nu/nu mouse assessed as tumor growth inhibition at 20 mg/kg, po qd administered for 21 days; conditions: 504 h, read-out: TGI
[31] = tested on: NCI-H1975; test: Antitumor activity against human NCI-H1975 cells xenografted in nu/nu mouse assessed as tumor growth inhibition at 40 mg/kg, po qd administered for 21 days; conditions: 504 h, read-out: TGI
[32] = tested on: NCI-H1975; test: Antitumor activity against human NCI-H1975 cells xenografted in nu/nu mouse assessed as tumor weight at 10 mg/kg, po qd administered for 21 days (reference value: 6.05g)

T2 sequence (Q9UM73 19-1620 limits assumed): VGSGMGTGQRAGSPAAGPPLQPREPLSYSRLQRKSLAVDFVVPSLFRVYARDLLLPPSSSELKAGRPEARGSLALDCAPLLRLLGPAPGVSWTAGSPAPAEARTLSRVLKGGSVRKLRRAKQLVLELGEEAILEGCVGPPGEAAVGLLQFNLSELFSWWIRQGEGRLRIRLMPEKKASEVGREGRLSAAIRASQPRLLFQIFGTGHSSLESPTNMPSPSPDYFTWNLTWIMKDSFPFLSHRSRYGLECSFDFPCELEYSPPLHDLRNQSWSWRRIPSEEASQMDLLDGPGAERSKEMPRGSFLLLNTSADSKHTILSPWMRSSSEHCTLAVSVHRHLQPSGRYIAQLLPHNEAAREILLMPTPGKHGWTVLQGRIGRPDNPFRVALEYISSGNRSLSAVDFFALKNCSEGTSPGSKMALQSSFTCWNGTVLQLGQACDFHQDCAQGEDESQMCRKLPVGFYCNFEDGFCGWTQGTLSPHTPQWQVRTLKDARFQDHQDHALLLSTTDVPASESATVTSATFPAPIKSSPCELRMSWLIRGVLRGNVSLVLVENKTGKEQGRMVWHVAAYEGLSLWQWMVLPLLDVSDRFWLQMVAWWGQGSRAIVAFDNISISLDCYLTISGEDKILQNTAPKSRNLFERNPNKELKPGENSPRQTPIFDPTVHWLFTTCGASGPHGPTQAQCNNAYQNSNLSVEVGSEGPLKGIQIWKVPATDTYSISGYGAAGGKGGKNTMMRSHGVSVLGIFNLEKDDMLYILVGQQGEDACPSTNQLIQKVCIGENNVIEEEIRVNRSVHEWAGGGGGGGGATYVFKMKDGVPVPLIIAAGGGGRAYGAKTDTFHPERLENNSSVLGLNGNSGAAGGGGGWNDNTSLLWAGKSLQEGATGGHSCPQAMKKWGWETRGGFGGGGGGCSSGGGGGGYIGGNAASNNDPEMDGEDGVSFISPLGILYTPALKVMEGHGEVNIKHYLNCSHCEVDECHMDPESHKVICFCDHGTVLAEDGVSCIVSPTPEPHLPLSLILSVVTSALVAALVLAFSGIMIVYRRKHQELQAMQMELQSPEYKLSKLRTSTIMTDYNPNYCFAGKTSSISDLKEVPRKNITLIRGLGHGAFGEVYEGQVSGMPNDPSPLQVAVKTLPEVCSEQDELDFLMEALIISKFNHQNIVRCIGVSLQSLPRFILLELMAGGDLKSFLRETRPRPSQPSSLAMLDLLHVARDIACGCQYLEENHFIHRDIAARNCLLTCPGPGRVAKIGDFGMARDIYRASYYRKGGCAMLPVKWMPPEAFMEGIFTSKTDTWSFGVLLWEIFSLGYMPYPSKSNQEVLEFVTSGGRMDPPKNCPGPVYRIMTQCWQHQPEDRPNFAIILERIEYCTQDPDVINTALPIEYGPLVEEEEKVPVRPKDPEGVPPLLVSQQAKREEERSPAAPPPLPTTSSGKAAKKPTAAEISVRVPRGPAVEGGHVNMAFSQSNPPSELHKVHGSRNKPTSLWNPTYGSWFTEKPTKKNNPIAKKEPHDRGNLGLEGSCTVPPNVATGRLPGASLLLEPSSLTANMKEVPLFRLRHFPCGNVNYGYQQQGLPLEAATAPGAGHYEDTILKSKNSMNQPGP
T1 sequence (P00533 whole entry): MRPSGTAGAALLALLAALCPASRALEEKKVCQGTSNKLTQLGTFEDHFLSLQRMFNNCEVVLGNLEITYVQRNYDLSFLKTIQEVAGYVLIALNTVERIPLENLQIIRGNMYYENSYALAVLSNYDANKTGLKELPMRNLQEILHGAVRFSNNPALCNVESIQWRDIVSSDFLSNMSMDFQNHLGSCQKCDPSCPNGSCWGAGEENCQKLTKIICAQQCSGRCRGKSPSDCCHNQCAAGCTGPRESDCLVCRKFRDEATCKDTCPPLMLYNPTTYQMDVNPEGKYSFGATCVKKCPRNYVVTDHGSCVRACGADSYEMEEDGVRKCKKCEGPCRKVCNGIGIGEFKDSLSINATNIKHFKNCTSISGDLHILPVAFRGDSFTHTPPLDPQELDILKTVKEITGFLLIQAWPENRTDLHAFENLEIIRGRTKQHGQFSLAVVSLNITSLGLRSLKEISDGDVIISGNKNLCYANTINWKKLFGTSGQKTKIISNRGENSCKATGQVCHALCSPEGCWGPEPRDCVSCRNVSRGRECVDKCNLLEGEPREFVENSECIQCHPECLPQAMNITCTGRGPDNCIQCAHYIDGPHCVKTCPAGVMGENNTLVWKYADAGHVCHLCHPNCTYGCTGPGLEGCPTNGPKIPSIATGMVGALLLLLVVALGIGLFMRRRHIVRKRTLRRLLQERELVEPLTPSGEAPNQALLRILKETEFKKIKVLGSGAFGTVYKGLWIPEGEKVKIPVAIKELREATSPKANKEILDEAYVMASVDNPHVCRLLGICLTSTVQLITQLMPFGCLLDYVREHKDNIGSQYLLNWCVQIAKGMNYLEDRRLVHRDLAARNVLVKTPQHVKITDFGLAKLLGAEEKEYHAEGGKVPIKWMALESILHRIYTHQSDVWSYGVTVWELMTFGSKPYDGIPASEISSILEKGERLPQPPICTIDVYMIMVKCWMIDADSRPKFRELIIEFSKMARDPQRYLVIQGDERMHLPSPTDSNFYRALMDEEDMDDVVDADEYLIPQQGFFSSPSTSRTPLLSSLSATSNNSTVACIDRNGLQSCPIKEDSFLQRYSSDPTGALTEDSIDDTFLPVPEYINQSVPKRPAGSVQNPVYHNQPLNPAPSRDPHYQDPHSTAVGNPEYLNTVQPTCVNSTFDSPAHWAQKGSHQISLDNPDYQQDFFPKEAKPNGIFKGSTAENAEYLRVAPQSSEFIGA
ALK tyrosine kinase receptor (Homo sapiens), Q9UM73 [F1174L], sequence (Q9UM73 whole entry F1174L): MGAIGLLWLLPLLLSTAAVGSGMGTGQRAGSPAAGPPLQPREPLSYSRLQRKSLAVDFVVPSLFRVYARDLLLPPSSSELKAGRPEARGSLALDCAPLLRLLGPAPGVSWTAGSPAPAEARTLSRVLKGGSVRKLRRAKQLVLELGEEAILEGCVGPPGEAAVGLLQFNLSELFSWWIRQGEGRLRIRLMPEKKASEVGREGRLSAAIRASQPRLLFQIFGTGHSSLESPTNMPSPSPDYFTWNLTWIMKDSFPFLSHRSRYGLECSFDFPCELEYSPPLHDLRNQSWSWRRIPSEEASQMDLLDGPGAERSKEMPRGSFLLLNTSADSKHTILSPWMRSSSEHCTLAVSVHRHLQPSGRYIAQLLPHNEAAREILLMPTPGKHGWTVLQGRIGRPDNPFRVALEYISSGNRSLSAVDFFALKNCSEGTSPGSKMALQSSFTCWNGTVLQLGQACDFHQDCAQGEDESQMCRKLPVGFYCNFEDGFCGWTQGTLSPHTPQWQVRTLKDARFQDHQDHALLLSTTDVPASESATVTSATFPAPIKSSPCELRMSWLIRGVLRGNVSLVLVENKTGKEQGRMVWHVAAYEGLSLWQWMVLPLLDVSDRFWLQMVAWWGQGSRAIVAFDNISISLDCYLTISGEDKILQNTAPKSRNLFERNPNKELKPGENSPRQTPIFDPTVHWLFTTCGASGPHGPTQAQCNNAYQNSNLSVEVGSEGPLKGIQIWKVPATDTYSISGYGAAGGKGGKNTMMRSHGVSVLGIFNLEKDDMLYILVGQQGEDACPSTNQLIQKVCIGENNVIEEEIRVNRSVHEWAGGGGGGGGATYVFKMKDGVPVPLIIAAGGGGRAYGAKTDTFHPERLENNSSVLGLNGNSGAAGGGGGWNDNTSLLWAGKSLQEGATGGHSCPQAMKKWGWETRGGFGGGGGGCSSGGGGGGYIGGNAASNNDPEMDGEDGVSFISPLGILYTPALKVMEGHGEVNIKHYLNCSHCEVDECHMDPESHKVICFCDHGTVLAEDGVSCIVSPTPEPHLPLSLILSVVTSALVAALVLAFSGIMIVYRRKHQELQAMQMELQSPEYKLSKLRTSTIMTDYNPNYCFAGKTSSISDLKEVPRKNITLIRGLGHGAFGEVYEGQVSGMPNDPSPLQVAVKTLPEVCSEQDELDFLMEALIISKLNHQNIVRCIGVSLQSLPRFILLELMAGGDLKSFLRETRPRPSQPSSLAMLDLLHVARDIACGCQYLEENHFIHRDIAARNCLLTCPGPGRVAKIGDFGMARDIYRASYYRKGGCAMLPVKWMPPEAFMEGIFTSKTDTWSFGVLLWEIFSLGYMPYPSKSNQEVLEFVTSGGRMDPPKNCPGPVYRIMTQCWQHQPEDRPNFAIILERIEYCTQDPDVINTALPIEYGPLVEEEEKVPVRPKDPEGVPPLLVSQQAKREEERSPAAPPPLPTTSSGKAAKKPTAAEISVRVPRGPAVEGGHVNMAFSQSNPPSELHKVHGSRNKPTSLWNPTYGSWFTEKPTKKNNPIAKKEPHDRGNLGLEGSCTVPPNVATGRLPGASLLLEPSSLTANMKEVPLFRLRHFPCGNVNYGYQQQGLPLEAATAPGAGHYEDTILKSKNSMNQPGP
ALK tyrosine kinase receptor (Homo sapiens), Q9UM73 [G1202R], sequence (Q9UM73 whole entry G1202R): as the sequence (Q9UM73 whole entry F1174L) above, with L1174F, G1202R counted along it

C=CC(=O)Nc1cc(Nc2ncc(Cl)c(Nc3ccccc3S(=O)(=O)C(C)C)n2)c(OC)cc1N1CCCN(C)CC1
GI50 [1]: 0.23 µM
Activity [2]: Active
GI50 [3]: 0.015 µM
GI50 [4]: 1.8 µM
GI50 [5]: 1.4 µM
AUC(0-t) [6]: 0.707 µg·h/mL
Cmax [7]: 1.49 µg/mL
bioavailability [8]: 16.1%
half-life [9]: 1.75 h
inhibition [10]: Active
inhibition [11]: inactive
inhibition [12]: inactive
inhibition [13]: inactive
inhibition [14]: Active
inhibition [15]: Active
inhibition [16]: Active
Activity [17]: Active
Activity [18]: Active
Activity [19]: Non-Toxic
inhibition in vivo at 10 mg/kg [20]: 10.8%
TGI [21]: Dose-dependent effect
Ratio IC50 [22]: 20 to 30
Ratio IC50 [23]: 20 to 30
RatioGI50 [24]: 15
inhibition [25]: Active
GI50 [26]: 0.001 µM
GI50 [27]: 0.029 µM
GI50 [28]: 0.46 µM
Activity [29]: Non-Toxic
inhibition in vivo at 20 mg/kg [30]: 96%
inhibition in vivo at 40 mg/kg [31]: 99%
Activity [32]: 1.58 g

Reference: ChEMBL document CHEMBL4145441, “Discovery of N-(5-((5-chloro-4-((2-(isopropylsulfonyl)phenyl)amino)pyrimidin-2-yl)amino)-4-methoxy-2-(4-methyl-1,4-diazepan-1-yl)phenyl)acrylamide (CHMFL-ALK/EGFR-050) as a potent ALK/EGFR dual kinase inhibitor capable of overcoming a variety of ALK/EGFR associated drug resistant mutants in NSCLC” (Eur J Med Chem, 2017)
